TbHK1 inh – T. brucei hexokinase 1 inhibition; recombinant TbHK1, G6PDH-coupled NADH A340; inhibition, % at 10 µM; 220,000 tested, 0.11% active; AID 1430;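 active = inhibition of 50% or more in the single-dose primary screen; inactive = inhibition below 50%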
S1P4 antagonist – human S1P4 receptor antagonism; O95977; 220,000 tested, 0.26% active; inhibition, % at 4.98 µM; S1P4-expressing cells, antagonist mode, reporter read-out; AID 1510; in the data active = inhibition above about 29%;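 also: 0% = wells stimulated with agonist and 100% = vehicle wells without agonist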
Target sequence (O95977 whole entry, looked up): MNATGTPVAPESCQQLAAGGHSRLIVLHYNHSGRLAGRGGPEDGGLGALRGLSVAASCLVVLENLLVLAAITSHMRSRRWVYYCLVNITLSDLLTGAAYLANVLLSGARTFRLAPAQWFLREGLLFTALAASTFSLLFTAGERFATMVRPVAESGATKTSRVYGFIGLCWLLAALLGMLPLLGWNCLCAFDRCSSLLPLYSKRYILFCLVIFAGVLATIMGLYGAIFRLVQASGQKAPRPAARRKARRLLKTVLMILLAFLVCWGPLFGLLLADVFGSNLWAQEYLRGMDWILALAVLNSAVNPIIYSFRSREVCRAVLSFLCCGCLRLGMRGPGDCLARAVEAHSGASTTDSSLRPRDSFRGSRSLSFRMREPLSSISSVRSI
S1P4 ag – activates the human S1P4 receptor. S1P4-expressing cell line, agonist reporter assay. activation, % at 4.98 µM. 220,000 tested, 0.35% active. AID 1509; in the data active = activation above about 11%;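 also: 0% = DMSO vehicle and 100% = reference agonist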
Dynein cargo inh – blocks dynein driven cargo transport along microtubules | 3617.4 mouse cells, GR-EGFP nuclear translocation imaging; test concentration mostly 20 µM; stimulated with dexamethasone, 1 µM; stronger effect = lower value | z-score, hits read low | 220,000 tested, 0.47% active | AID 1381;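 active = plate z-score of nuclear minus cytoplasmic receptor signal below a set negative limit, without overly bright fluorescence or cell loss, cut at about -3.5 in these data, passing the limit was not always enough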;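 also: z-score of nuclear minus cytoplasmic ring GR-EGFP intensity difference per well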
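Buffer or medium: Induction medium lacking tetracycline, stripped serum | Also added: Dexamethasone agonist, 1.0 µM final, for 30 min | Timing: 48 h induction, 1 h compound, 30 min dex at 37 °C | Detection: Formaldehyde fixation, Hoechst nuclear stain, 10x automated fluorescence imaging | Measure: Nuclear versus cytoplasmic GR-EGFP signal, averaged per well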
S1P3 antag – blocks the human S1P3 receptor; inhibition, % at 4.98 µM; CHO S1P3 NFAT-BLA reporter, FRET fluorescence, antagonist mode; AID 485; 170,000 tested, 0.27% active;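 active = inhibition above the plate cutoff, the mean inhibition of test wells on that plate plus 3 SD, cut at about 28% in these data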;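 also: cells challenged with S1P at its EC80 of 0.8 µM; blue over green emission ratio from cleaved BLA substrate after 4 h stimulation; 0% = S1P-stimulated wells and 100% = unstimulated DMSO-only wells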
Biofilm kill mix – mixture kills Candida albicans biofilm cells; 120,000 tested, 0.02% active; AID 1242; inhibition, % at 7.6 µM; C. albicans biofilm persisters + clotrimazole, fluorescence viability; primary screen in compound mixtures of four per well;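 also: compounds exposed to preformed 24 h biofilms for 48 h; 0% = untreated biofilm control and 100% = clotrimazole plus chlorhexidine kill blank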
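Assay system: C. albicans biofilms / Medium: RPMI/MOPS medium, pH 7.0 / Schedule: biofilm formation 24 h, compound exposure 48 h, 37 °C / Measured by: Alamar Blue fluorescence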
G6PDH counter – Leuconostoc glucose-6-phosphate dehydrogenase inhibition, counter-screen | shares compounds with TbHK1 inh | purified G6PDH, NADH absorbance, 1 h | inhibition, % at 10 µM | 210 tested, 7% active | AID 2516;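 active = at least 50% inhibition in the glucose-6-phosphate dehydrogenase coupled counterscreen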
TbHK1 confirm – T. brucei hexokinase 1 inhibition, rescreen; shares compounds with TbHK1 inh; AID 2560; recombinant TbHK1, G6PDH-coupled NADH A340 absorbance; 210 tested, 10% active; inhibition, % at 10 µM;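 active = inhibition of at least 50% in both of the two screening runs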;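 also: 0% and 100% set by the maximum and minimum signal control wells on each plate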
S1P4 ag conf – human S1P4 agonism, confirmation; S1P4 agonist cell-based reporter assay; 740 tested, 7% active; shares compounds with S1P4 ag; activation, % at 4.98 µM; in the data active = activation above about 12%;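 also: 0% = vehicle and 100% = full reference agonist response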
S1P1 ag – human S1P1 agonism as S1P4 agonist counter-screen | 740 tested, 4% active | shares compounds with S1P4 ag | S1P1 agonist cell-based assay, activation | activation, % at 4.98 µM; in the data active = activation above about 21%;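 also: 0% = vehicle wells and 100% = reference agonist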
Target sequence (P21453 whole entry, looked up): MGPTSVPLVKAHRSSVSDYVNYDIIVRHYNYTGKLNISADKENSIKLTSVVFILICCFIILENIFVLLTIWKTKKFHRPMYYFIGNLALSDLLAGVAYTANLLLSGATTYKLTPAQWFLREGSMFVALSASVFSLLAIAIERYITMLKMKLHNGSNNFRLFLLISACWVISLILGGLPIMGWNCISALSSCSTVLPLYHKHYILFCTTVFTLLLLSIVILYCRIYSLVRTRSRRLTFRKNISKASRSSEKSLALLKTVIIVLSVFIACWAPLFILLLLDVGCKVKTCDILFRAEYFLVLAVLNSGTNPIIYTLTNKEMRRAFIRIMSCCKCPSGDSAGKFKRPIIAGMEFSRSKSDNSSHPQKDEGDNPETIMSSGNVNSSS
S1P4 antag cf – confirmation of human S1P4 receptor antagonists; shares compounds with S1P4 antagonist; S1P4-expressing cell line, antagonist mode, reporter read-out; inhibition, % at 4.98 µM; 520 tested, 71% active; in the data active = inhibition above about 30%
S1P1 antag – human S1P1 antagonism as S1P4 antagonist counter-screen. shares compounds with S1P4 antagonist. inhibition, % at 4.98 µM. AID 1564. cell-based S1P1 antagonist counterscreen, inhibition. 520 tested, 37% active; in the data active = inhibition above about 40%;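 also: receptor stimulated with S1P near its EC80; 0% = agonist stimulated wells and 100% = vehicle only wells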
Active calls of the source: *; ? = inconclusive; · = no result given. Compounds with a hit are over-represented: about 1.3% of the library has one in this group of screens.

SMILES | TbHK1 inh | S1P4 antagonist | S1P4 ag | Dynein cargo inh | S1P3 antag | Biofilm kill mix | S1P4 ag conf | S1P1 ag | others
C1CCN=C(Nc2nn[nH]n2)CC1 | 55* | -3 | 0 | -0.46 | -2 | · | · | · | G6PDH counter=-5;TbHK1 confirm=-10
COc1ccc(C2(C)NC(=O)N(Cc3cc(Cl)cc4c3OCOC4)C2=O)cc1OC (stereo not given) | 53* | -27 | 2 | -0.58 | 8 | · | · | · | G6PDH counter=-8;TbHK1 confirm=-1
COc1cc(/C=N/N(C)C)cc(Br)c1O | -51 | -3 | 39* | 0.64 | -11 | 2 | -2 | -6
COc1ccc(F)cc1S(=O)(=O)n1nnc2ccccc21 | -6 | -5 | 74* | 1.6 | -23 | -3 | -1 | 1
Cc1ccc(Nc2cc(=O)oc3ccccc23)c(C)c1 | 55* | -4 | 0 | -0.36 | · | · | · | · | G6PDH counter=8;TbHK1 confirm=4
Cc1cc(=O)oc2cc3c(cc12)OCCN3 | -21 | -10 | 12* | -0.081 | -52 | · | 5 | 5
O=C(O)/C=C/C(=O)NNC(=O)c1cccc(Br)c1 | 0 | -8 | 2 | -0.53 | 9 | 9 | · | ·
CCn1cc(CNC(=O)/C=C/c2cnn(C)c2)c(C)n1 | 0 | -14 | 36* | 0.54 | -29 | 21 | -3 | 1
Cc1cccc(NC(=S)NCCc2ccc3c(c2)OCCO3)c1C | 0 | -21 | 1 | -0.39 | -5 | 4 | · | ·
CCc1ccccc1NC(=O)Nc1ccc(F)cc1F | 1 | 2 | 1 | -0.15 | 12 | 11 | · | ·
CCCn1nc([N+](=O)[O-])c(C(C#N)c2nc3ccccc3o2)c(Cl)c1=O (stereo not given) | 5 | 2 | 2 | 0.058 | -10 | 17 | · | ·
C/C(=C/CCC(C)[C@H]1CC[C@@]2(C)C3=C(CC[C@]12C)[C@@]1(C)CCC(=O)C(C)(C)[C@@H]1CC3)C(=O)O (stereo not given in full) | 67* | 5 | 1 | -0.5 | -16 | 8 | · | · | G6PDH counter=-42;TbHK1 confirm=86*
O=C(O)Cn1cc(/C=C/[N+](=O)[O-])c2ccccc21 | 0 | 26 | 1 | 0.29 | -2 | 23 | · | ·
Fc1cccc(F)c1/C=N/NC(=S)Nc1cccnc1 | -16 | -10 | 1 | 0.53 | -22 | 17 | · | ·
COCCNC(=S)Nc1ccc2nsnc2c1 | 4 | -9 | 12* | -0.12 | -21 | 17 | -2 | -6
O=C(CSc1nc2ncc(Br)cc2[nH]1)Nc1ccc2c(c1)OCO2 | 8 | -1 | 29* | 0.16 | -15 | · | -1 | 0
COc1cccc(C2=NOC(C(=O)Nc3cc(OC)c(OC)c(OC)c3)C2)c1 (stereo not given) | 65* | 1 | 2 | 0.12 | -4 | · | · | · | G6PDH counter=-8;TbHK1 confirm=-2
O=C(COC(=O)COc1ccc(Cl)cc1)Nc1ccc(N2CCOCC2)cc1 | -4 | -7 | 3 | 0.55 | 5 | 23 | · | ·
Cn1c(=O)[nH]c(=O)c2c1nc(N1CCCCC1)n2CCOc1ccccc1 | 55* | -12 | 0 | 0.97 | 16 | · | · | · | G6PDH counter=4;TbHK1 confirm=2
CC(C)Cn1c(C(C)C)nc([N+](=O)[O-])c1Sc1ccc(Cl)cn1 | -5 | 11 | -2 | -0.013 | · | 12 | · | ·
Cn1nc(-c2ccc(Cl)cc2)nc2c(=O)n(C)c(=O)nc1-2 | 79* | 90* | -9 | -3 | · | · | · | · | G6PDH counter=66*;TbHK1 confirm=57*;S1P4 antag cf=110*;S1P1 antag=88*
Nc1nc(NC(=O)c2ccccc2)nn1-c1ccccc1 | -5 | -2 | 1 | 0.34 | -2 | 13 | · | ·
CN(Cc1ccccc1)C(=O)c1ccccc1-c1ccccc1 | 2 | 3 | 0 | 1 | 11 | 10 | · | ·
CCC1(C)Cc2c(C#N)c(N)sc(=S)c2CO1 (stereo not given) | 83* | 5 | 2 | -0.33 | · | · | · | · | G6PDH counter=73*;TbHK1 confirm=?
Cc1ccc(CC(=O)NCCC(=O)O)cc1 | 2 | 13 | 1 | 0.22 | 5 | 26 | · | ·
SMILES | TbHK1 inh | S1P4 antagonist | S1P4 ag | Dynein cargo inh | S1P3 antag | Biofilm kill mix | S1P4 ag conf | S1P1 ag | others
COc1ccc(N2CCN(C(CNC(=O)C(=O)NCC3CCCO3)c3ccco3)CC2)cc1 (stereo not given) | 3 | -7 | 13* | 0.35 | -5 | 18 | -2 | 0
CC1(C)CC(=O)C(C2C3=C(CC(C)(C)CC3=O)OC3=C2C(=O)CC(C)(C)C3)=C(O)C1 | -19 | 3 | -2 | -0.033 | -3 | 14 | · | ·
CCc1cccc(NC(=O)NC2CCCCC2)c1 | 60* | -7 | 1 | -0.39 | 14 | · | · | · | G6PDH counter=-5;TbHK1 confirm=5
O=C1CN(CC(=O)Nc2cccc(Cl)c2Cl)c2ccccc2N1 | -2 | 8 | 4 | 0.007 | 12 | 24 | · | ·
CCOc1nc(OCC)c2cnn(C)c2n1 | -6 | -21 | -1 | 0.37 | 14 | 2 | · | ·
COc1ccc(Nc2nc(-c3ccccc3)nc3ccccc23)cc1S(=O)(=O)N1CCOCC1 | -20 | 7 | 2 | -0.66 | 21 | 18 | · | ·
CCOC(=O)N1CCN(CC(=O)Nc2sc(CC)cc2C(=O)c2ccc(OC)cc2)CC1 | -11 | 17 | -3 | -0.27 | -7 | 16 | · | ·
COc1ccc(C(=O)Nc2cc(Cl)ccc2C(=O)O)cc1 | 53* | -14 | -2 | 2.6 | 0 | -2 | · | · | G6PDH counter=-20;TbHK1 confirm=65*
CCCc1cc2c(-c3ccccc3)cc(=O)oc2cc1OCc1ccc(C(=O)O)o1 | -8 | 16 | -1 | -0.47 | -6 | -6 | · | ·
CCC1(C)Cc2c(C#N)c(N)n(-c3ccccc3)c(=S)c2CO1 (stereo not given) | -3 | 7 | 2 | -0.38 | 1 | 14 | · | ·
Cn1cccc1/C=C1\SC(=Nc2cccc(O)c2)NC1=O | -8 | 4 | -1 | -0.36 | -2 | 13 | · | ·
O=C1NC(c2ccccc2)Nc2c1sc(=S)n2-c1ccccc1 (stereo not given) | -10 | -5 | 2 | 1.8 | -7 | 13 | · | ·
CCN(CC)S(=O)(=O)c1cccc(NC(=O)COC(=O)c2cccs2)c1 | 2 | -11 | 2 | 0.39 | -15 | 8 | · | ·
Cc1cc(OCCN2CCCCCC2)ccc1[N+](=O)[O-] | -7 | -19 | 24* | -0.29 | 1 | 18 | -1 | 7
